The series in a line: Toxicity liver stage against HepG2, at 10uM. The arrangement: test concentration 10 uM, cell line HepG2-A16-CD81EGFP. Particulars: human, HepG2-A16-CD81EGFP cells; read-out: INHIBITION
Type of series: cell-based. In outline: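 Uninfected HepG2-A16-CD81EGFP cells, 3 × 10^3 per well, 1536-well, plated on prespotted compound at 10 μM final, parasite-free screening media added to match infected plates; puromycin 10 μM positive, DMSO 0.5% negative; run in parallel with 48 h PbLuc assay at 37 °C, 5% CO2; viability by CellTiter-Glo luminescence, normalized to controls.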

These results are taken from ChEMBL document CHEMBL4513216, “Probing the Open Global Health Chemical Diversity Library for Multistage-Active Starting Points for Next-Generation Antimalarials” (ACS Infect Dis, 2020).

For the molecule `c1cc(CN2CCc3c(nnn3CC3CC3)C2COCC2CC2)co1` (stereo unspecified), the cytotoxicity at 10 µM came to 2.02%.

With `CC(NC(=O)NCCCN(C)S(C)(=O)=O)c1cccc(Cl)c1` (stereo unspecified), the cytotoxicity at 10 µM amounted to 3.44%.

`O=C(c1ccco1)N1CCN(Cc2nc(C3CC3)no2)CC1`: the cytotoxicity at 10 µM was 5.21%.

On to `O=C(NCc1ccncc1)C1CN(c2nc3ccccc3s2)CCN1` (stereo unspecified), for which the cytotoxicity at 10 µM was -105%.

As for `Cc1n[nH]c(C)c1S(=O)(=O)N1CCC(Oc2ccccc2F)CC1`, the cytotoxicity at 10 µM turned out to be 1.22%.

Take `CC1CN(C)CCN1C(=O)c1ccn(-c2ccccc2Cl)n1` (stereo unspecified): the cytotoxicity at 10 µM was -6.33%.

For `O=C(CC1CC1)N(Cc1cccnc1)CC1CCN(C2CCCC2)CC1`, the cytotoxicity at 10 µM stood at 5.95%.

With `CCN(CC1CCOC1)C(=O)Nc1ccc(N2CCCCC2)nc1` (stereo unspecified), the cytotoxicity at 10 µM was -6.45%.

As for `OCC1(CC2CC2)CCCN(Cc2cnc(C3CCCCC3)nc2)C1` (stereo unspecified), the cytotoxicity at 10 µM was -9.2%.

Regarding `CCc1nnc2n1CCN(C(=O)c1ccc(-c3ccco3)nc1C)C2`, the cytotoxicity at 10 µM is -7.23%.

As to `CC(C)C(NC(=O)NCC1(CO)CC1)c1nnc2n1CCC2` (stereo unspecified), the cytotoxicity at 10 µM was -6.11%.

Regarding `O=C(C1CCCC1)N1CC2(CCN(C3COC3)C2)Cc2ccccc21` (stereo unspecified), the cytotoxicity at 10 µM was 10.1%.

`CC(C)Cc1ncc2c(n1)CN(c1nc(N(C)C)nc3c1CCCC3)C2`: the cytotoxicity at 10 µM is 2.27%.

Consider `O=C(C1CCC1)N1CCN(Cc2ccc(F)cc2)[C@H]2CS(=O)(=O)C[C@H]21`, for which the cytotoxicity at 10 µM was determined as 1.65%.

As for `Cc1ccc(N2CCCC(N(C)Cc3ccccn3)C2)nn1` (stereo unspecified), the cytotoxicity at 10 µM is -4.01%.

For `CCN1CC2(CCOCC2)c2cc(NS(=O)(=O)CC)ccc21`, the cytotoxicity at 10 µM is -104%.

For `O=C(NC1CCN(c2ccc(-c3ccccc3F)nn2)C1)C1CCC1` (stereo unspecified), the cytotoxicity at 10 µM came to 26%.

For the molecule `O=C(c1ccc2ccc(N3CCN(CC4CC4)CC3)n2c1)N1CCCO1`, the cytotoxicity at 10 µM was 9.81%.

Turning to `Cn1cc(C2CC(=O)NC23CCN(Cc2cccc(F)c2)CC3)cn1` (stereo unspecified), the cytotoxicity at 10 µM worked out at 7.13%.

As for `c1ccc(N2CCCC3(CCN(Cc4ccsc4)C3)C2)nc1` (stereo unspecified), the cytotoxicity at 10 µM is -14%.

On to `Cc1cccc(C)c1NCc1noc(C2CC2)n1`, for which the cytotoxicity at 10 µM is -5.06%.

In the case of `CCc1ncc2c(n1)CN(Cc1nc(-c3ccoc3)no1)CC2`, the cytotoxicity at 10 µM came to 1.61%.

As to `CCC(NC(=O)C(C)C)c1ccccc1C` (stereo unspecified), the cytotoxicity at 10 µM was determined as 5.81%.

For the molecule `c1cc(CN2CCC3(CCOCC3COCC3CC3)CC2)co1` (stereo unspecified), the cytotoxicity at 10 µM is -2.69%.

In the case of `COCCC(=O)N1CCCC2(CCCN2Cc2ccccc2F)C1` (stereo unspecified), the cytotoxicity at 10 µM was 8.01%.

For the molecule `Cc1cc(N)nc(SC2CCCN(Cc3ccccc3)C2=O)n1` (stereo unspecified), the cytotoxicity at 10 µM was -5.45%.

Regarding `N#Cc1ccc(CN(CC(N)=O)C2CCCC2)c(Br)c1`, the cytotoxicity at 10 µM came out at 30.1%.

With `CCS(=O)(=O)N1C[C@@H](c2nnc(C)o2)C[C@H]2OCC[C@H]21`, the cytotoxicity at 10 µM stood at 1.36%.

For the molecule `CC1COCCN1C(=O)Nc1cnc2c(cnn2C(C)C)c1` (stereo unspecified), the cytotoxicity at 10 µM was -2.21%.

Consider `CCc1c(C)nc2cc(C3CCN(Cc4cccnc4)C3)nn2c1O` (stereo unspecified), for which the cytotoxicity at 10 µM is -25.4%.

Regarding `CC(C)(CN1CCCC1)CN1CCC(Cn2cc(C3CC3)nn2)CC1`, the cytotoxicity at 10 µM is -12.2%.

Take `O=C(c1ccc(CN2CCCCC2)cc1)N1Cc2cnn(CCO)c2C1`: the cytotoxicity at 10 µM is 12.6%.

In the case of `CCNC(=O)NC1CN(CC(=O)NCc2ccccc2C)C[C@@H]1OC` (stereo partly specified), the cytotoxicity at 10 µM was -1.6%.

`Cc1cc(CN2CCC3(CC2)CC(C(=O)O)N(C(=O)C2CC2)C3)oc1C` (stereo unspecified): the cytotoxicity at 10 µM is -7.32%.

Turning to `CCc1nn(C)c2[nH]nc(NC(=O)c3cccnc3OC)c12`, the cytotoxicity at 10 µM is -8.98%.

`CN(Cc1ccccc1)C(=O)CCNS(=O)(=O)c1cccnc1`: the cytotoxicity at 10 µM is -1.24%.

On to `Cc1cccc(-c2[nH]ncc2CNCC2CCN(CC(C)O)CC2)c1` (stereo unspecified), for which the cytotoxicity at 10 µM is -10.1%.

As for `COCCN1CCC(c2nc3ccc(-c4ccccc4)cn3n2)CC1`, the cytotoxicity at 10 µM was -8.84%.

Take `O=C1CCC(c2ccccc2)=NN1CN1CCCCCC1`: the cytotoxicity at 10 µM is -86.3%.

As for `COc1cc(C2CC(=O)Nc3c2nc2n3CCCC2)cc2c1OCO2` (stereo unspecified), the cytotoxicity at 10 µM is -6.67%.

As for `CN(C)c1ncccc1C(=O)N1CCc2c(ncn2C2CC2)C1`, the cytotoxicity at 10 µM is 1.28%.

On to `Cc1ccc(C2(C(=O)NCCCn3cccn3)CCOCC2)cc1`, for which the cytotoxicity at 10 µM came to 9.73%.

`O=C(NCC(F)(F)F)c1ccc(-c2ccco2)[nH]c1=O`: the cytotoxicity at 10 µM was -21.6%.

For `O=C1CCC(c2nc(C3CCNCC3)no2)N1` (stereo unspecified), the cytotoxicity at 10 µM is -3.96%.

`COc1ncccc1C(=O)N(C)Cc1nc(-c2ccccn2)no1`: the cytotoxicity at 10 µM was determined as 3.38%.

In the case of `CC(=O)NCC(=O)N1CC[C@H](OCC2CC2)[C@@H]1Cc1cccnc1`, the cytotoxicity at 10 µM was -1.99%.

Regarding `CN(C)c1cc2c(nn1)CCN(C(=O)Cc1noc3ccccc13)C2`, the cytotoxicity at 10 µM is -10.7%.

Consider `COc1ncnc2c1CCN(C(=O)NCc1cccc(F)c1)CC2`, for which the cytotoxicity at 10 µM is -7.27%.

Consider `CS(=O)(=O)c1cccc(C(=O)NCCCN2CCc3ccccc3C2)c1`, for which the cytotoxicity at 10 µM is -12.1%.

For `COc1ccc(CCN2CCCC(Cn3nc(C)nc3C)C2)cc1` (stereo unspecified), the cytotoxicity at 10 µM is -3.34%.

Regarding `CCn1cc(C(=O)NCCc2nc(-c3ccc(C)cc3)n[nH]2)c(C)n1`, the cytotoxicity at 10 µM worked out at 9.03%.

Consider `NC(=O)CCc1cccc(C2CCNCC2)n1`, for which the cytotoxicity at 10 µM was -3.28%.

Turning to `O=C(CCn1cccc1)NCc1ccc(CN2CCCCCC2)o1`, the cytotoxicity at 10 µM is -5.2%.

Regarding `COCC(O)CN(C)C(=O)NCc1ccc(-c2ccn[nH]2)cc1` (stereo unspecified), the cytotoxicity at 10 µM came to 1.81%.

As to `CCN(CC)c1nc2sc(C(=O)N3CCNC(=O)C3)cc2s1`, the cytotoxicity at 10 µM was -4.29%.

Take `O=C([C@@H]1C[C@@H]2CCN(CCc3ccccc3)C[C@H]2O1)N1CCCC1`: the cytotoxicity at 10 µM turned out to be 0.307%.

As to `COC1CCN(C(=O)c2cc(-c3ccc(Cl)cc3)on2)CC1`, the cytotoxicity at 10 µM was -0.885%.

On to `CNC(=O)[C@@H]1C[C@H]2CN(C(=O)c3ccccn3)C[C@H]2N1C(C)C`, for which the cytotoxicity at 10 µM was determined as 7.45%.

As to `Cc1nn(C)c2nc(-c3ccccn3)nc(NC[C@@H]3CCCO3)c12`, the cytotoxicity at 10 µM came to 7.49%.

On to `COCCN(C(=O)c1cnccn1)c1nc2c(s1)CCc1c-2cnn1C`, for which the cytotoxicity at 10 µM was -24.3%.

For `CN(CC1CCCO1)C1CCN(CCc2ccccn2)CC1` (stereo unspecified), the cytotoxicity at 10 µM was -5.6%.

Consider `O=C(NC[C@]12COC[C@H]1CN(Cc1cccs1)C2)c1ccsc1`, for which the cytotoxicity at 10 µM is -0.629%.

Consider `CCc1c(C)nc2n(c1=O)CC(C(=O)Nc1sccc1C(=O)OC)CS2` (stereo unspecified), for which the cytotoxicity at 10 µM was 3.24%.

Turning to `Cc1noc(C2CCCN(Cn3cc(Br)cn3)C2)n1` (stereo unspecified), the cytotoxicity at 10 µM was -3.67%.

As to `CN(CC(=O)NCC(O)c1cccc(F)c1)C(=O)OC(C)(C)C` (stereo unspecified), the cytotoxicity at 10 µM worked out at 1.2%.

Turning to `CN(Cc1cccnc1)CC1CC12CCCC2` (stereo unspecified), the cytotoxicity at 10 µM is -0.243%.

As for `NC(=O)CCCNC(=O)CCc1cc(Br)cs1`, the cytotoxicity at 10 µM was 4.11%.

Turning to `CC(O)CN1CCC(CNCc2ccc(OC(F)(F)F)cc2)CC1` (stereo unspecified), the cytotoxicity at 10 µM is -13.6%.

For the molecule `COc1cccc(CN2CCC3(CCN(C(=O)C4CC=CC4)CC3)C2)c1`, the cytotoxicity at 10 µM was -0.602%.

On to `COc1ccc(Cl)cc1C(=O)NC(CC(=O)O)c1cccs1` (stereo unspecified), for which the cytotoxicity at 10 µM was -6.16%.

Take `CC(C)(C)Nc1nc(-c2cccnc2)c(-c2ccnc(NCCO)n2)s1`: the cytotoxicity at 10 µM is -5.64%.

As for `Cc1nc(CN2C(=O)CCC23CCN(c2ncccn2)CC3)cs1`, the cytotoxicity at 10 µM was -7.71%.

On to `COCC(=O)Nc1cnc(N2CCN(c3ccccc3)CC2)nc1`, for which the cytotoxicity at 10 µM is -9.87%.

Take `CCC(O)CN(CC(=O)NC(=O)NC1CC1)c1ccccc1` (stereo unspecified): the cytotoxicity at 10 µM was -2.48%.

As to `CCOCCC(=O)NCC1COc2c(cccc2OC)C1` (stereo unspecified), the cytotoxicity at 10 µM is -142%.

As for `CC(Cc1cccs1)C(=O)NCc1cccc(N2CCCC2=O)c1` (stereo unspecified), the cytotoxicity at 10 µM came out at 2.4%.

In the case of `CCSc1ncc(CN2CCN(c3nc(C)ncc3C)CC2)cn1`, the cytotoxicity at 10 µM came out at 27.3%.

In the case of `Cc1ccc(-c2cc(C)nc(C3CCCN3S(C)(=O)=O)n2)cc1` (stereo unspecified), the cytotoxicity at 10 µM was -8.27%.

For the molecule `O=C(c1ccsc1)N1CCO[C@@H]2CN(Cc3cccs3)C[C@@H]2C1`, the cytotoxicity at 10 µM was -133%.

`CCN1CCN(C(=O)c2nc(C)n(-c3ccccc3Cl)n2)CC1`: the cytotoxicity at 10 µM is -2.87%.

For the molecule `CCN1CCCC(O)(CNCc2ccccc2F)C1` (stereo unspecified), the cytotoxicity at 10 µM is -5.66%.

On to `CN(C)CCNC(=O)[C@H]1C[C@H]2CN(C(=O)NCc3ccccc3)C[C@@H]1O2`, for which the cytotoxicity at 10 µM was 1.96%.

With `O=C(Cc1ccc2c(c1)CCO2)N1CCCC1c1noc(C2CC2)n1` (stereo unspecified), the cytotoxicity at 10 µM is -7.71%.

As to `COCCN(C)[C@@H]1c2ccccc2C2(CCNCC2)[C@H]1O`, the cytotoxicity at 10 µM was -4.61%.

For `COC1CCN(C(=O)c2c(Cl)c3ccccc3n2C)CC1`, the cytotoxicity at 10 µM was determined as 4.39%.

As to `COc1ccc(-c2cnc3n2CCNC32CCN(S(C)(=O)=O)CC2)cc1`, the cytotoxicity at 10 µM is -2.72%.

Regarding `O=C(NC1CCC1)C1CCC2(CN(C(=O)c3ccno3)C2)O1` (stereo unspecified), the cytotoxicity at 10 µM was -134%.

Take `Cn1c(-c2ccc(F)cc2)cn2cc(C(=O)N3CCC(N)C3)nc2c1=O` (stereo unspecified): the cytotoxicity at 10 µM amounted to 4.43%.

Turning to `CCCc1nnc(NCCn2nc(C)c(Cl)c2C)o1`, the cytotoxicity at 10 µM turned out to be 1.89%.

Consider `O=C1CSc2ccccc2N1Cc1noc(C2CCCO2)n1` (stereo unspecified), for which the cytotoxicity at 10 µM was determined as 8.35%.

In the case of `Cc1noc(C)c1CCC(=O)Nc1ccn(C)n1`, the cytotoxicity at 10 µM was -2.4%.

On to `CC(C)[C@H](N)C(=O)N1CCCC(C2=Nc3ccccc3S(=O)(=O)N2)C1` (stereo partly specified), for which the cytotoxicity at 10 µM amounted to 7.96%.

In the case of `OC(CN1CCN(CC(F)F)CC1)c1ccc(Br)cc1` (stereo unspecified), the cytotoxicity at 10 µM was -9.88%.

In the case of `Cc1ccc(CNC2CCCc3c2cnn3C)s1` (stereo unspecified), the cytotoxicity at 10 µM is -0.987%.

Regarding `O=C(Cn1ccc2ccc(Cl)cc21)NCc1ccc(C(=O)O)cc1`, the cytotoxicity at 10 µM worked out at 7.91%.

`CN(Cc1ccco1)Cc1ccccc1CNC(=O)c1cc[nH]n1`: the cytotoxicity at 10 µM is -8.11%.
